High-throughput results (PubChem)
MrgX1 PAM = allosterically activates human MrgX1 receptor signaling | Q96LB2 | MrgX1-HEK293, Fluo-4 calcium flux, FDSS; hits give high values | B-score at 10 µM | 310,000 tested, 0.63% active;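 active means plate-corrected calcium response at least 3 library SD above typical, normal starting fluorescence, not activating the receptor alone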;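 further: compound read alongside a low EC10 to EC30 dose of BAM8-22 agonist; peak minus trough fluorescence over baseline measured at the second addition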
RGS4 block = inhibitors of human RGS4. HEK293 M3R/RGS4 inducible, Fluo-4 calcium flux; hits give high values; triggered by carbachol at its EC20. B-score at 10 µM. 310,000 tested, 0.45% active. AID 463165;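 active means B-score, a plate-corrected calcium signal, over three deviations above library mean, with baseline fluorescence within five deviations of library mean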;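 further: RGS4 expression induced by doxycycline in cells with stable M3 receptor; B-score is computed from the integrated fluorescence ratio over baseline after carbachol; higher B-score means a larger calcium signal and so more RGS4 inhibition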
Target sequence (P49798 whole entry, looked up): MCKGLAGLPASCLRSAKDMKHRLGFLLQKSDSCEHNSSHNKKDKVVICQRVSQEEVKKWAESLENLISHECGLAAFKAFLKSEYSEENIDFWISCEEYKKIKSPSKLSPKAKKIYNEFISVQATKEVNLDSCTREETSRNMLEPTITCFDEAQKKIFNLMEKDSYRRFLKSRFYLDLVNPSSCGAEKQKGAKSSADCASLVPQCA
Kir21 inh = Kir2.1 (mouse) channel inhibition | P35561 | HEK293-Kir2.1, FluxOR thallium flux fluorescence; hits give low values | B-score at 10 µM | 310,000 tested, 0.85% active;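 active means fluorescence ratio B-score at or below minus 3 SD of library scores, with starting-brightness B-score within 2 SD, cut at about -4.2 in these data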;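 further: channel flux triggered by added potassium and thallium sulfate stimulus; B-score of peak minus minimum fluorescence over baseline after thallium stimulus; more negative B-score means stronger Kir2.1 block with less thallium influx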
Target sequence (P35561 whole entry, looked up): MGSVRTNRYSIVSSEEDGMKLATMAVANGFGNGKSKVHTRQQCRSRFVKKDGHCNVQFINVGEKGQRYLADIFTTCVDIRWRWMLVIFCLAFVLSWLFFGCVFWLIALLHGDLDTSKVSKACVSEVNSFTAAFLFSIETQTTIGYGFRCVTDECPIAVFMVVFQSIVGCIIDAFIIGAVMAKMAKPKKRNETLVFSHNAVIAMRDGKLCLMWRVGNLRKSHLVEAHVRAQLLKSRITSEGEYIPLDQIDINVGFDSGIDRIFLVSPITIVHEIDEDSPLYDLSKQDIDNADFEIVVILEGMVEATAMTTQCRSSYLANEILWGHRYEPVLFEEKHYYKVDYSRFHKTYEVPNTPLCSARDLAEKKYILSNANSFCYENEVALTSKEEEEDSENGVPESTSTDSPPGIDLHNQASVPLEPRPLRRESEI
MrgX1 antag = human MrgX1 receptor antagonism, primary screen; Q96LB2; MRGX1-HEK293 calcium flux, Fluo-4, BAM8-22 antagonism; hits give low values; B-score at 10 µM; 310,000 tested, 1.3% active;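 active means calcium-response B-score plate-corrected more than 3 library SD below zero, starting fluorescence within 5 deviations, no agonist response on first addition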;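 further: peak minus trough fluorescence over baseline after final BAM8-22 challenge near maximal dose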
MrgX1 agonist = agonists of human MrgX1 receptor; Q96LB2; AID 588627; B-score at 10 µM; MrgX1-HEK293 cells, Fluo-4 calcium fluorescence, agonist mode; hits give high values; 310,000 tested, 0.44% active;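 active means calcium response B-score plate-corrected fluorescence ratio at least 3 library SD, with starting fluorescence B-score inside 5 SD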
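times = overnight plating, then 30 min 37 °C plus 30 min room-temperature dye loading | assay system = stable human MrgX1 HEK293 cell line | input = fifteen thousand cells per well | signal = kinetic calcium dye fluorescence, Fluo-4 NW | dosing = compound delivered in addition one of three | read-out = B-scored fluorescence response ratio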
RGS4 act = potentiators or activators of RGS4; HEK293 M3R/inducible RGS4, carbachol calcium flux Fluo4; hits give low values; B-score at 10 µM; 310,000 tested, 0.92% active;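 active means B-score of the integrated calcium signal more than 4 SD below the library mean, with starting fluorescence not abnormally high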;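 further: negative B-score means reduced calcium response which marks RGS4 activation or potentiation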
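Test system: HEK293 cells with stable M3R and inducible RGS4; also added: carbachol at ECmax as muscarinic agonist stimulus; schedule: dye loading 30 min 37 °C, buffer rest 30 min RT; technique: kinetic calcium fluorescence imaging with Fluo4-AM dye, 2 µM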
* = called active by the depositor; i = inactive; x = no result given. Rows were chosen to be rich in hits. Some 4.1% of all compounds tested hit in one or more screens of this group.

SMILES | MrgX1 PAM | RGS4 block | Kir21 inh | MrgX1 antag | MrgX1 agonist | RGS4 act
O=c1c2[nH]c3ccc(Cl)cc3c2ncn1CCN1CCCCC1 | i | i | 1.4 | i | i | i
C/C(=N\NC(=O)COc1ccc(C)cc1[N+](=O)[O-])c1cccs1 | i | i | -0.39 | -6.5* | i | i
C/C(=N\NC(=S)NCc1ccccc1)c1ccco1 | 8.1* | i | -0.8 | i | i | i
Fc1ccc(NC(=S)NCCc2ccc(Cl)cc2)cc1 | i | i | -4.4* | i | i | i
Cc1ccc(C(C)C)c(OCCN(C)C)c1 | i | i | -0.23 | i | i | -7.1*
Fc1cccc(Cl)c1CNC(c1ccccc1)c1ccccc1 | i | i | 0.31 | i | i | -7*
COc1ccc(Cl)cc1C(=O)Nc1ccc(S(N)(=O)=O)cc1 | i | i | -1.9 | i | i | i
OCCN1CCN(CC/C=C2/c3ccccc3Sc3ccc(C(F)(F)F)cc32)CC1 | i | i | -5.4* | i | i | i
Cc1nnc(SCc2nc3sc4c(c3c(=O)[nH]2)CCCC4)n(N)c1=O | i | i | -0.57 | i | i | i
N#CCC(=O)N/N=C/c1cccc(Oc2ccccc2)c1 | i | i | -0.3 | i | i | i
O=C(Nc1nnc(-c2ccccn2)o1)c1cccc(Cl)c1 | i | i | -0.87 | i | i | i
CN(C)Cc1nc2c(c(=O)[nH]1)C1(CCCCC1)Cc1ccccc1-2 | i | i | 0.36 | i | i | i
O=C(Nc1ccc2c(c1)OCCO2)c1ccc(Cl)cc1 | i | i | 0.72 | i | i | i
NCC(c1ccccc1Cl)c1c[nH]c2ccccc12 (stereo unspecified) | i | i | -0.73 | i | i | i
Cc1cc(Cl)ccc1OCC(=O)NN1C(=O)C2C3C=CC(C3)C2C1=O (stereo unspecified) | i | i | 0.22 | -6.1* | i | i
COc1ccc2nc(N3C(=O)/C(=C/c4ccccc4)NC3=S)sc2c1 | 6.8* | i | 0.8 | i | i | i
CCOc1cc(S(=O)(=O)NCc2ccco2)c(OCC)cc1-n1cnnn1 | i | i | -0.15 | i | i | i
O=C1Nc2ccccc2C1(O)C/C(=N/O)c1ccccc1 (stereo unspecified) | i | i | 0.82 | -7.5* | i | i
C=CCNCCCOc1ccc(Cl)cc1C(C)(C)C | i | i | -14* | i | i | i
Fc1ccc(C2CCNCC2COc2ccc3c(c2)OCO3)cc1 (stereo unspecified) | i | i | -6.5* | i | i | -8.8*
Cc1cc(Cl)c2oc(C(=O)N3CCN(c4ccncc4)CC3)c(C)c2c1 | i | i | -5.1* | i | i | i
CCOC(=O)/C(C#N)=C/c1c(N2CCN(c3ccccc3)CC2)nc2c(C)cccn2c1=O | i | i | 2.4 | i | i | -7.8*
CCOC(=O)c1c(NC(=O)CSc2nnnn2-c2ccccc2)sc2c1CCC(C)C2 (stereo unspecified) | i | i | 0.07 | i | i | i
O=C1c2[nH]nc(-c3ccccc3O)c2C(c2cccc(Cl)c2)N1CC1CCCO1 (stereo unspecified) | i | i | -1.8 | i | i | i
CC(C)n1c(CSCc2ccc(Cl)cc2Cl)n[nH]c1=S | i | i | -4.5* | i | i | i
SMILES | MrgX1 PAM | RGS4 block | Kir21 inh | MrgX1 antag | MrgX1 agonist | RGS4 act
COc1cccc(/C=N/NC(=O)c2oc3nc(-c4ccccc4)cc(-c4ccco4)c3c2N)c1 | i | i | -1.2 | -4.7* | i | i
COc1ccc(S(=O)(=O)N2CCOCC2)cc1NC(=O)c1ccc2c(c1)OCCO2 | i | i | 2 | i | i | i
C/C(=N\NC(=S)NCCc1ccccc1)c1ccc(Cl)cc1Cl | i | i | 0.3 | i | i | -9.1*
CC(=O)Nc1ccc(S(=O)(=O)/N=C2/NC(=O)/C(=C\c3ccco3)S2)cc1 | i | i | 0.11 | i | i | i
COc1ccc(C(=O)OC(COc2ccccc2)Cn2ccnc2)cc1 (stereo unspecified) | i | i | -7* | i | i | i
Cc1cccc(N(Cc2cc3ccccc3[nH]c2=O)C(=O)c2ccco2)c1C | i | i | 0 | i | i | i
N#CCCN(C1CCCCC1)S(=O)(=O)c1cccc2nsnc12 | i | i | -1.6 | i | i | i
CCn1cc(C(=O)NCc2ccc(OC)cc2)c(=O)c2ccc(C)nc21 | i | i | 0.67 | i | i | i
Cc1ccc(NC(=O)CCNS(=O)(=O)c2ccc(Br)cc2)cc1S(=O)(=O)N1CCOCC1 | i | i | -1.4 | i | i | i
Cc1ccc(-n2c3nc(=O)n(C)c(=O)c-3cc3ccccc32)cc1 | i | i | 0.39 | i | i | -8*
NCC(c1ccc(Cl)cc1Cl)c1c[nH]c2ccccc12 (stereo unspecified) | i | i | -8.7* | i | i | i
S=C(NCCc1ccc(Cl)cc1)NCc1ccccc1 | i | i | -7.3* | i | i | i
C(#CCN1CCC(Cc2ccccc2)CC1)COCCOCc1ccccc1 | i | i | -5* | i | i | i
COc1ccc(CCNC(=O)C2CCN(S(=O)(=O)c3cccc4nsnc34)CC2)cc1OC | i | i | -0.42 | i | i | i
O=C(NNc1cc(C(F)(F)F)ccc1Cl)c1ccc(=O)[nH]c1 | i | i | 1.8 | i | i | i
COc1cc(F)ccc1S(=O)(=O)n1c(C)nc2ccccc21 | i | i | -6.5* | i | i | i
COc1ccc([N+](=O)[O-])cc1NC(=O)CCN1CCOCC1 | i | i | -0.31 | i | i | i
O=C(O)CCCCCN1C(=O)/C(=C\c2cn(-c3ccccc3)nc2-c2cccs2)SC1=S | i | i | -1 | i | i | -7*
CC(c1ccccc1)N1CCC(CNC(=S)Nc2cccc(Cl)c2)C1 (stereo unspecified) | i | i | -5.9* | i | i | i
CCN1/C(=C\C(=S)Nc2ccccc2)Sc2ccccc21 | i | i | 0.14 | i | i | i
C=CCNC(=O)CC(=O)N/N=C/c1cccc(C)c1 | i | i | -0.35 | -4.6* | i | i
Cc1ccc(Nc2cc(C)nc3ccc(C)cc23)cc1 | i | i | -6.7* | i | i | i
CCCCc1ccc(NC(=O)CN(C)CC(=O)Nc2ccccc2Cl)cc1 | i | i | -0.53 | i | i | i
COc1cc(/C=C2\SC(=O)N(CC(=O)Nc3ccccc3F)C2=O)cc(Cl)c1O | i | i | -0.39 | -6.2* | i | i
